{
  "source": "ChEMBL document CHEMBL1131041",
  "about": "(J Med Chem, 1998)",
  "key": {"[1]": {"species_on_record": "Cavia porcellus", "assay": "Partial agonist activity expressed as inhibition of contraction of guinea pig ileal longitudinal muscle myenteric plexus (GPI) at 1 uM conc.", "type": "functional, organism-based", "details": "Muscle tissue", "procedure,_shortened": "(§1)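 Agonist action on electrically driven tissues at 37 °C: GPI (1 g tension, 0.4-ms pulses) and Mg-free MVD (0.5 g, 2-ms pulses), 0.1 Hz. Percent inhibition of contraction height read 10 min after 1 μM compound; for stronger agonists, IC50 from concentration–response curves (2–4 tissues, nonlinear least squares). Selectivity = GPI IC50/MVD IC50.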"}, "[2]": {"biological_target": "Delta-type opioid receptor (Mus musculus, UniProt P32300)", "sequence (P32300 whole entry)": "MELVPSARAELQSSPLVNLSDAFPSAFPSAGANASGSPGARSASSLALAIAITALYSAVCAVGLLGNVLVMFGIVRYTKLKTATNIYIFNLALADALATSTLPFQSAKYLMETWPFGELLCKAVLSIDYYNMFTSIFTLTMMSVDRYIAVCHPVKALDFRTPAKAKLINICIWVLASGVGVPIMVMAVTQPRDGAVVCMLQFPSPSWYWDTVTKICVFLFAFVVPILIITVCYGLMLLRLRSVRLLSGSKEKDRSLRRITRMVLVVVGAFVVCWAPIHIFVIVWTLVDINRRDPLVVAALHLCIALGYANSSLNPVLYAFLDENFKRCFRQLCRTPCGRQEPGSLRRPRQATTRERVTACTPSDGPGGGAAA", "assay": "Partial agonist activity expressed as inhibition of contraction of mouse vas deferens (MVD) smooth muscle at 1 uM conc.", "type": "functional, tissue-based, Muscle tissue", "procedure,_shortened": "as §1"}, "[3]": {"assay": "Relative affinity for guinea pig kappa1 and rat delta receptors"}, "[4]": {"biological_target": "Opioid receptors; mu & delta (Homo sapiens) (UniProt P41143+P35372)", "sequence (P35372 whole entry, looked up)": "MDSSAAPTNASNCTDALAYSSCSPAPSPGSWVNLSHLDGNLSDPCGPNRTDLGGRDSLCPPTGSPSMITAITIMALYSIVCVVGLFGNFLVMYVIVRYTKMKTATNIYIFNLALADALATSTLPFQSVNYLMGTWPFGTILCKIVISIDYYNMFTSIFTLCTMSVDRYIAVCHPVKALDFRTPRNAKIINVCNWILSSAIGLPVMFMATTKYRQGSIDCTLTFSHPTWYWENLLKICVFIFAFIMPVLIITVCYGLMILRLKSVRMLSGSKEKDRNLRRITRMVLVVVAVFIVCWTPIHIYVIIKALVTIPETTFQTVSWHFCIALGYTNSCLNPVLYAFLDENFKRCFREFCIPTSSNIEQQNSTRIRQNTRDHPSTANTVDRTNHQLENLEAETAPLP", "sequence (P41143 whole entry, looked up)": "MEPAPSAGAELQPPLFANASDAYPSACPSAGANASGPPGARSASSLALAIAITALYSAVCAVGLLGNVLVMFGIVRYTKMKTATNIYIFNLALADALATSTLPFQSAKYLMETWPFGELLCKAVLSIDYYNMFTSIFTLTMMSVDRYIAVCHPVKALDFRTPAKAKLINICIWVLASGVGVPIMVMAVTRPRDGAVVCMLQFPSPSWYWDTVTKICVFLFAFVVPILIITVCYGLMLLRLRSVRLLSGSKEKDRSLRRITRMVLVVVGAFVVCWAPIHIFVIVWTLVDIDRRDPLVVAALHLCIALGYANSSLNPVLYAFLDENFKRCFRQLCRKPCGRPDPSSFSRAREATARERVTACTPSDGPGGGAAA", "assay": "IC50 selectivity for mu receptor of guinea pig Ileum (GPI) and delta receptor of delta opioid receptor of mouse vas deferens (MVD) smooth muscle preparation", "type": "tissue-based", "procedure,_shortened": "as §1"}, "[5]": {"biological_target": "Delta-type opioid receptor (Mus musculus) (UniProt P32300)", "sequence (P32300 whole entry)": "as the sequence (P32300 whole entry) above", "assay": "Displacement of DPDPE from Opioid receptor delta 1 of mouse vas deferens (MVD)smooth muscle", "procedure,_shortened": "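Mouse vas deferens (male ICR, 25–40 g) in Mg-free oxygenated Krebs at 37 °C, 0.5 g tension; transmural 0.1 Hz, 2-ms pulses, supramaximal voltage. Control DPDPE curve first; then 1 μM compound 30 min, 30 min wash, cumulative DPDPE curve (3-min steps) repeated. IC50 ratio = shifted/control IC50; Ke = [antagonist]/(ratio − 1); n ≥ 3.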"}, "[6]": {"biological_target": "T1, Kappa-type opioid receptor (Cavia porcellus, UniProt P41144)", "T1 sequence (P41144 whole entry)": "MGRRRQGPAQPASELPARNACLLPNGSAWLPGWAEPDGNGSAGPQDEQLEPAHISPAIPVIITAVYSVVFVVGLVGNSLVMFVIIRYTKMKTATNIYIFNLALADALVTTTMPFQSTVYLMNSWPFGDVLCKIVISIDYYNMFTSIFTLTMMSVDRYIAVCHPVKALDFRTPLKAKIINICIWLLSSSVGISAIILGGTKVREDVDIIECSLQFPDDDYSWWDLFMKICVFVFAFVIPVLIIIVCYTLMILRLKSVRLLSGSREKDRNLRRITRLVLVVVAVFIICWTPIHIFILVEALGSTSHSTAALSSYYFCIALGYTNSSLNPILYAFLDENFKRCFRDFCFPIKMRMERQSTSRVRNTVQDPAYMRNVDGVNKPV", "assay": "Displacement of [125I]OXY from Opioid receptor kappa 2b of guinea pig brain membranes (pretreated with BIT(mu) and FIT(delta) and in the presence of (-)U50,488)", "procedure,_shortened": "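Guinea pig brain membranes depleted of μ/δ sites by BIT and FIT, labelled with 0.01 nM [125I]IOXY in presence of 5 μM (−)U50,488. Incubation 4–6 h at 4 °C in 50 mM Tris-HCl pH 7.4 with 10 mM NaCl, protease inhibitors and 1 μg/mL captopril.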"}, "[7]": {"biological_target": "Mu-type opioid receptor (Rattus norvegicus, UniProt P33535)", "sequence (P33535 whole entry)": "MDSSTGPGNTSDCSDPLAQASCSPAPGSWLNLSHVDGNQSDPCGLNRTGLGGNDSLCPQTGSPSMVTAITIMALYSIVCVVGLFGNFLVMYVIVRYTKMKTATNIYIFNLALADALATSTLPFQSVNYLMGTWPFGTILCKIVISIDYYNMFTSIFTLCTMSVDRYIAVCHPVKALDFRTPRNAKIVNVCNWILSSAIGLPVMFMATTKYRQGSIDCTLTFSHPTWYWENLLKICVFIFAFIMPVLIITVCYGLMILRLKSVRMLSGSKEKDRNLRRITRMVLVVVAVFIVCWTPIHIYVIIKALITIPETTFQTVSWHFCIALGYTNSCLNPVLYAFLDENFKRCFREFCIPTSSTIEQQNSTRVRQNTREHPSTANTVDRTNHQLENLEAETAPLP", "assay": "Displacement of [3H]DAMGO from Opioid receptor mu 1 of rat brain membranes", "type": "cell membranes, Membrane", "procedure,_shortened": "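Rat brain membranes labelled with [3H]DAMGO. Incubation 4 h at 25 °C in 50 mM Tris-HCl pH 7.4 with protease inhibitor cocktail. Nonspecific binding defined with 20 μM levallorphan. 8–10 test concentrations, run twice; IC50 and slope factor derived.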"}, "[8]": {"biological_target": "T2, Delta-type opioid receptor (Rattus norvegicus, UniProt P33533)", "T2 sequence (P33533 whole entry)": "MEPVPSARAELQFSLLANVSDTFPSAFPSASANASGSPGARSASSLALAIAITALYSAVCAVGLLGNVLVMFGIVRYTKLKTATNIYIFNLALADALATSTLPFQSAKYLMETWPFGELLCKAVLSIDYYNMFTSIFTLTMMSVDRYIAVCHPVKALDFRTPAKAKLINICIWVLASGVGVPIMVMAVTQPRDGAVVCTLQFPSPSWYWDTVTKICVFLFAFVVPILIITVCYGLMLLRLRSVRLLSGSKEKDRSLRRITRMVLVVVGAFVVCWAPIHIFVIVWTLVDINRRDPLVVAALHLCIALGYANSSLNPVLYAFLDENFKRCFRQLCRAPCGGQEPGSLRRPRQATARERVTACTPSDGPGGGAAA", "assay": "Displacement of [3H]DADLE from morphine-sensitive Opioid receptor delta 1 (presence of 300 nM DELT-II) of rat brain membranes", "type": "cell membranes, Membrane", "procedure,_shortened": "(§2)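 Rat brain membranes pretreated with (+)-trans-[…], labelled with 2.0 nM [3H]DADLE, plus 50 nM morphine (δcx-2) or 300 nM DELT-II (δcx-1). Incubation 4–6 h at 25 °C in 10 mM Tris-HCl pH 7.4 with 100 mM NaCl, 3 mM MnCl2, 2 μM GTP, 5 mM 2-mercaptoethanol and protease inhibitors. 8–10 concentrations, twice.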"}, "[9]": {"biological_target": "T1, Kappa-type opioid receptor", "assay": "Displacement of [3H]U-69593 from Opioid receptor kappa 1 of guinea pig brain membranes (pretreated with BIT and FIT to block mu and delta sites)", "procedure,_shortened": "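Guinea pig brain membranes pretreated with BIT and FIT, labelled with [3H]U69,593. Incubation 4–6 h at 25 °C in 50 mM Tris-HCl pH 7.4 with protease inhibitors and 1 μg/mL captopril. Nonspecific binding with 1 μM U69,593. 8–10 concentrations, twice.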"}, "[10]": {"biological_target": "T2, Delta-type opioid receptor", "assay": "Displacement of [3H]DADLE from morphine-insensitive Opioid receptor delta 1 (presence of 50 nM morphine) of rat brain membranes", "type": "cell membranes, Membrane", "procedure,_shortened": "as §2"}, "[11]": {"biological_target": "T2, Delta-type opioid receptor", "assay": "Displacement of [3H]DADLE from Opioid receptor delta 1 of rat brain membranes (DAMGO quenching mu receptor)", "type": "cell membranes, Membrane", "procedure,_shortened": "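Rat brain membranes labelled with [3H]DADLE. Incubation 3–4 h at 25 °C in 10 mM Tris-HCl pH 7.4 with 100 mM choline chloride, 3 mM MnCl2, 100 nM DAMGO (μ block) and protease inhibitors. Levallorphan 20 μM for nonspecific binding. 8–10 concentrations, duplicate runs.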"}, "[12]": {"biological_target": "Opioid receptors; mu & delta (Rattus norvegicus) (UniProt P33533+P33535)", "sequence (P33533 whole entry, looked up)": "as the sequence (P33533 whole entry) above", "sequence (P33535 whole entry, looked up)": "as the sequence (P33535 whole entry) above", "assay": "Relative affinity for mu and delta receptors in rat brain membranes", "type": "cell membranes"}},
  "data": [
    {"compound": "Oc1ccc2c3c1OC1c4[nH]c5cc(Oc6ccccc6)ccc5c4C[C@@]4(O)[C@@H](C2)N(CC2CC2)CC[C@]314", "note": "(some centres not stated)", "values": [
      {"measurement": "IC50", "setting": "[1]", "value": 2300, "unit": "nM"},
      {"measurement": "IC50", "setting": "[2]", "value": 3000, "unit": "nM"},
      {"measurement": "Selectivity ratio", "setting": "[3]", "value": 37},
      {"measurement": "Selectivity ratio", "setting": "[4]", "value": 0.8},
      {"measurement": "Ke", "setting": "[5]", "value": 4.6, "unit": "nM"},
      {"measurement": "Ki", "setting": "[6]", "value": 175, "unit": "nM"},
      {"measurement": "Ki", "setting": "[7]", "value": 235, "unit": "nM"},
      {"measurement": "Ki", "setting": "[8]", "value": 89.4, "unit": "nM"},
      {"measurement": "Ki", "setting": "[9]", "value": 236, "unit": "nM"},
      {"measurement": "Ki", "setting": "[10]", "value": 4.9, "unit": "nM"},
      {"measurement": "Ki", "setting": "[11]", "value": 6.4, "unit": "nM"},
      {"measurement": "Selectivity ratio", "setting": "[12]", "value": 37}
    ]}
  ]
}
